Test results taken from ChEMBL document CHEMBL4359872, “Identification of potent triazolylpyridine nicotinamide phosphoribosyltransferase (NAMPT) inhibitors bearing a 1,2,3-triazole tail group” (Eur J Med Chem, 2019).
In brackets after ≈: the same amount, converted by molar mass. Activity calls are given as the source filed them. The rule behind the calls is not given here.

Tests used:
[1] = Cytotoxicity against human SH-SY5Y cells assessed as cell viability at 1 uM measured after 48 hrs by MTT assay relative to control; format: cell-based; conditions: read-out: Activity
SH-SY5Y = assay: Cytotoxicity against human SH-SY5Y cells measured after 48 hrs by MTT assay; format: cell-based
[2] = target: Nicotinamide phosphoribosyltransferase (Mus musculus, UniProt Q99KQ4); assay: Inhibition of recombinant mouse wild-type NAMPT expressed in bacterial expression system using PRPP as substrate in presence of mouse NMNAT-3 measured for 1 hr by fluorescence assay
Method in brief: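 In vitro NAMPT enzymatic assay run as concentration-response curves, with IC50 derived from the curves. Mean ± SD of three independent experiments (n = 6).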

[3] = Half-life in human; format: ADME
4T1 [4] = assay: Antitumor activity against mouse 4T1 cells implanted in BALB/c mouse assessed as reduction in tumour volume at 10 mg/kg, ip bid for 12 days by vernier caliper method; format: functional, organism-based
Method in brief: (§1)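 Tumour cells implanted in the mammary gland. Dosing began at day 14, once tumours were palpable, after randomization into vehicle and treated groups of 4 mice each. Compound given intraperitoneally at 10 mg/kg twice a day for 12 consecutive days. Data are means of two independent experiments.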

[5] = Toxicity in Crl:CD Sprague-Dawley rat heart assessed as interstitial expansion at 200 mg/kg, po administered once daily for 5 days via gavage by hematoxylin and eosin staining based microscopic analysis; format: organism-based; conditions: in vivo, 120 h
[6] = Toxicity in Crl:CD Sprague-Dawley rat heart assessed as increase in cardiomyocytes cytoplasmic vacuolation at 200 mg/kg, po administered once daily for 5 days via gavage by hematoxylin and eosin staining based microscopic analysis; format: organism-based; conditions: in vivo, 120 h
4T1 [7] = assay: Antitumor activity against mouse 4T1 cells implanted in Balb/c mouse mouse assessed as inhibition of tumor metastasis at 10 mg/kg, ip bid for 12 days measured post last dose by crystal violet staining based thioguanine clonogenic assay; format: functional, organism-based; method in brief: as §1
4T1 [8] = assay: Antitumor activity against mouse 4T1 cells implanted in BALB/c mouse assessed as reduction in tumor weight at 10 mg/kg, ip bid for 12 days; format: functional, organism-based; method in brief: as §1
[9] = Toxicity in Crl:CD Sprague-Dawley rat retina at 200 mg/kg, po administered once daily for 5 days via gavage by hematoxylin and eosin staining based microscopic analysis; format: organism-based; conditions: in vivo, 120 h
[10] = Toxicity in Crl:CD Sprague-Dawley rat heart assessed as hypereosinophilia at 200 mg/kg, po administered once daily via gavage for 5 days by hematoxylin and eosin staining based microscopic analysis; format: organism-based; conditions: in vivo, 120 h
[11] = Kinetic aqueous solubility of the compound in 80:20 PBS/acetonitrile solution at 200 to 500 uM by HTS assay; format: physicochemical; conditions: read-out: Kinetic_solubility
[12] = Permeability across apical side to basolateral side in human Caco2 cells at 30 uM after 4 hrs by HPLC analysis; format: ADME, cell-based; conditions: caco-2, 4 h
Method in brief: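 Caco-2 monolayer used to measure apical-to-basal transfer, reported as % permeability and Papp. Terbutaline served as the positive control; n = 3.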

[13] = target: Nicotinamide phosphoribosyltransferase (Homo sapiens) (UniProt P43490); assay: Inhibition of NAMPT in human SH-SY5Y cells assessed as reduction in NAD levels at 100 nM measured after 16 hrs by diaphorase and resazurin dye based fluorescence assay relative to control; format: cell-based
Method in brief: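 SH-SY5Y cells treated at 100 nM for 16 h, then NAD level reduction measured as % of control. Mean ± SD of two independent experiments (n = 6).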

[14] = Selectivity ratio of EC50 for cytotoxicity against human SH-SY5Y cells to IC50 for recombinant mouse wild-type NAMPT expressed in bacterial expression system; format: cell-based
[15] = Drug metabolism in human liver microsomes assessed as pyridine N-oxidation at 50 uM measured after 60 mins […] by LC-ESI/MS analysis; format: ADME, Microsome; conditions: 1 h
[16] = Thermodynamic solubility of compound in water after 24 hrs by LC-UV based shake flask method; format: physicochemical; conditions: buffer
Method in brief: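 Thermodynamic water solubility measured by saturation shake flask, with the concentration of the saturated solution reported.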

Lymphocyte [17] = assay: Genotoxicity in human primary lymphocytes in presence of S9 fraction by GreenScreen assay; format: toxicity, cell-based
[18] = Drug metabolism in human liver microsomes assessed as oxidative N-dealkylation at 50 uM measured after 60 mins […] by LC-ESI/MS analysis; format: ADME, Microsome; conditions: 1 h
[19] = Drug metabolism in Wistar Han rat liver microsomes assessed as oxidative N-dealkylation at 50 uM measured after 60 mins […] by LC-ESI/MS analysis; format: ADME, Microsome; conditions: 1 h
TK6 [20] = assay: Genotoxicity in human TK6 cells in presence of S9 fraction by GreenScreen assay; format: toxicity, cell-based
[21] = Kinetic aqueous solubility of the compound in 80:20 PBS/acetonitrile solution at 200 uM by HTS assay; format: physicochemical; conditions: buffer
Lymphocyte [22] = assay: Genotoxicity in human primary lymphocytes assessed as induction of DNA damage up to 1000 uM by GreenScreen assay; format: toxicity, cell-based
[23] = Drug metabolism in human liver microsomes assessed as aliphatic hydroxylation of paraffin linker at 50 uM measured after 60 mins […] by LC-ESI/MS analysis; format: ADME, Microsome; conditions: 1 h
[24] = Drug metabolism in Wistar Han rat liver microsomes assessed as aliphatic hydroxylation of paraffin linker at 50 uM measured after 60 mins […] by LC-ESI/MS analysis; format: ADME, Microsome; conditions: 1 h
TK6 [25] = assay: Genotoxicity in human TK6 cells assessed as induction of DNA damage up to 1000 uM by GreenScreen assay; format: toxicity, cell-based
[26] = Drug metabolism in Wistar Han rat liver microsomes assessed as pyridine N-oxidation at 50 uM measured after 60 mins […] by LC-ESI/MS analysis; format: ADME, Microsome; conditions: 1 h
[27] = Toxicity in Crl:CD Sprague-Dawley rat heart assessed as increase in cardiomyocytes cytoplasmic vacuolation at 100 mg/kg, ip administered once daily for 5 days by hematoxylin and eosin staining based microscopic analysis; format: organism-based; conditions: in vivo, 120 h
[28] = Toxicity in Crl:CD Sprague-Dawley rat heart assessed as interstitial expansion at 100 mg/kg, ip administered once daily for 5 days by hematoxylin and eosin staining based microscopic analysis; format: organism-based; conditions: in vivo, 120 h
[29] = Toxicity in Crl:CD Sprague-Dawley rat retina at 100 mg/kg, ip administered once daily for 5 days by hematoxylin and eosin staining based microscopic analysis; format: organism-based; conditions: in vivo, 120 h
[30] = Toxicity in Crl:CD Sprague-Dawley rat heart assessed as hypereosinophilia at 100 mg/kg, ip administered once daily for 5 days by hematoxylin and eosin staining based microscopic analysis; format: organism-based; conditions: in vivo, 120 h

Sequence of Nicotinamide phosphoribosyltransferase (Q99KQ4 whole entry): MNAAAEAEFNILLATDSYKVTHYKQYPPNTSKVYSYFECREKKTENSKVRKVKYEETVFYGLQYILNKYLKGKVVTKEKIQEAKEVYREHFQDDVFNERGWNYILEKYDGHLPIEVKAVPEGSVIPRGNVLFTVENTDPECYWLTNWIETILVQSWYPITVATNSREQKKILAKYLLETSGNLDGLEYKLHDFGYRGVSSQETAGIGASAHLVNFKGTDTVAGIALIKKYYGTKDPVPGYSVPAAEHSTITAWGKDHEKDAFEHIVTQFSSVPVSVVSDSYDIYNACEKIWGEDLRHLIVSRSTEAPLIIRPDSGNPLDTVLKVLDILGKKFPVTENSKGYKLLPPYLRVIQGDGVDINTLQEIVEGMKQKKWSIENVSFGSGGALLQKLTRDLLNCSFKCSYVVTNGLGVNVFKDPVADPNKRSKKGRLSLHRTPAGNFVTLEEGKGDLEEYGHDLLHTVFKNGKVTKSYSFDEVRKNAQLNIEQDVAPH
Sequence of Nicotinamide phosphoribosyltransferase (Homo sapiens) (P43490 whole entry, looked up): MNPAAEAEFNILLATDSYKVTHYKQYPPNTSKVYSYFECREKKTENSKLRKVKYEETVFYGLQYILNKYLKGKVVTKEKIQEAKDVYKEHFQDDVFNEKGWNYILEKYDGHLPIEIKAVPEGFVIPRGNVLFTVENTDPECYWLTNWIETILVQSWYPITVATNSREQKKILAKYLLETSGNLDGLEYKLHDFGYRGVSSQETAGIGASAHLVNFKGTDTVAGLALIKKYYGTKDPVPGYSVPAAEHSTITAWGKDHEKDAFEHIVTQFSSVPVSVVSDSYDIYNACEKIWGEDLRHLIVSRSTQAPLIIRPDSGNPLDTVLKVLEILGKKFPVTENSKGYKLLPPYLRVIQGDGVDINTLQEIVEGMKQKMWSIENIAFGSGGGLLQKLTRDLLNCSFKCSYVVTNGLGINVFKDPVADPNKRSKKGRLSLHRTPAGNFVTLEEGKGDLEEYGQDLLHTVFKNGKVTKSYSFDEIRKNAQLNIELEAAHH

O=C(NCCCCCCCn1cc(-c2cccnc2)nn1)c1ccccc1-c1c[nH]nn1
viability at 48 h, 1 µM [1]: 23.5% | EC50 (SH-SY5Y): 0.0865 µM | IC50 [2]: 0.0425 µM

N#CN=C(NCCCCCCOc1ccc(Cl)cc1)Nc1ccncc1 [CHS-828]
half-life [3]: 2.1 h | Activity (4T1 [4]): Active | Activity [5]: Non-Toxic | Activity [6]: Non-Toxic | inhibition (4T1 [7]): Active | Activity (4T1 [8]): Active | Activity [9]: Non-Toxic | Activity [10]: Non-Toxic

O=C(NCCCCCCCn1cc(-c2cccnc2)nn1)c1ccccc1-c1cccnc1
viability at 48 h, 1 µM [1]: 15.1% | EC50 (SH-SY5Y): 0.0365 µM | IC50 [2]: 0.0285 µM

O=C(NCCCCCCCn1cc(-c2cccnc2)nn1)c1ccccc1-n1cc(CN2CCCCC2)nn1
viability at 48 h, 1 µM [1]: 15.9% | solubility kinetic [11]: 200 to 500 µM (≈ 106 to 264 µg/mL) | EC50 (SH-SY5Y): > 0.5 µM | IC50 [2]: 0.0171 µM

CN1CCN(Cc2cn(-c3ccccc3C(=O)NCCCCCCCn3cc(-c4cccnc4)nn3)nn2)CC1
permeability [12]: < 1% | inhibition [13]: inactive | viability at 48 h, 1 µM [1]: 87.7% | solubility kinetic [11]: 200 to 500 µM (≈ 109 to 271 µg/mL) | EC50 (SH-SY5Y): > 10 µM | IC50 [2]: 0.0136 µM | Selectivity ratio [14]: 200

O=C(O)c1ccccc1-c1ccccc1C(=O)NCCCCCCCn1cc(-c2cccnc2)nn1
viability at 48 h, 1 µM [1]: 80.9% | EC50 (SH-SY5Y): > 0.5 µM | IC50 [2]: 0.0385 µM

O=C(NCCCCCCCn1cc(-c2ccc[n+]([O-])c2)nn1)c1ccccc1-c1ccccc1
viability at 48 h, 1 µM [1]: 103% | IC50 [2]: > 0.5 µM

O=C(NCCCCCCCn1cc(-c2cccnc2)nn1)c1ccccc1-c1ccccc1
Drug metabolism [15]: Metabolite_Detected | Therm_solubility [16]: Soluble | LEC (Lymphocyte [17]): 125 µM | Drug metabolism [18]: Metabolite_Detected | Drug metabolism [19]: Metabolite_Detected | MTC (TK6 [20]): 125 µM | Kinetic_solubility [21]: Soluble | Activity (Lymphocyte [22]): Non-Toxic | Drug metabolism [23]: Metabolite_Detected | Drug metabolism [24]: Metabolite_Detected | Activity (TK6 [25]): Non-Toxic | Drug metabolism [26]: Metabolite_Detected

CN(C)Cc1cn(-c2ccccc2C(=O)NCCCCCCCn2cc(-c3cccnc3)nn2)nn1
viability at 48 h, 1 µM [1]: 86.6% | solubility kinetic [11]: 200 to 500 µM (≈ 97.5 to 244 µg/mL) | EC50 (SH-SY5Y): 0.285 µM | IC50 [2]: 0.0424 µM

O=C(/C=C/c1cccnc1)NCCCCC1CCN(C(=O)c2ccccc2)CC1 [DAPORINAD]
permeability [12]: 20.5% | viability at 48 h, 1 µM [1]: 9.7% | Activity [27]: Toxic | Activity [28]: Non-Toxic | EC50 (SH-SY5Y): 0.0025 µM | Kinetic_solubility [21]: Soluble | Activity [29]: Non-Toxic | Activity [30]: Toxic

O=C(O)c1cccc(-c2ccccc2C(=O)NCCCCCCCn2cc(-c3cccnc3)nn2)c1
viability at 48 h, 1 µM [1]: 78.4% | EC50 (SH-SY5Y): > 0.5 µM | IC50 [2]: > 0.5 µM
